Shown are actives, neighbours in structure and some others; about 2% of the full set was active somewhere.
SUMO1 PPI mod: alters human SUMO1 binding to SIM partners | AID 602429 | actives 0.33% (n = 360,000) | inhibition, % at 20 µM | P63165 | SUMO1 binding to a labelled peptide, TR-FRET, 1 h; in the data active = inhibition above about 37%
Target sequence (P63165 whole entry, looked up): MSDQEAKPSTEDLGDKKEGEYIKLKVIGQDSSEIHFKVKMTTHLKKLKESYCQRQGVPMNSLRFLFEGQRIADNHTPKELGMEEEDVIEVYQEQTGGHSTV
Scp1 inh: blocks human Scp-1 phosphatase activity; AID 493091; Recombinant Scp1, phosphopeptide, malachite green phosphate absorbance; actives 0.88% (n = 340,000); inhibition, % at 20 µM; Q9GZU7;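 active = inhibition above about 50% at 20 µM, limit read from the data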;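 note: plate controls were DMSO wells with enzyme for no effect and wells lacking enzyme for full effect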
Target sequence (Q9GZU7 76-261 limits assumed): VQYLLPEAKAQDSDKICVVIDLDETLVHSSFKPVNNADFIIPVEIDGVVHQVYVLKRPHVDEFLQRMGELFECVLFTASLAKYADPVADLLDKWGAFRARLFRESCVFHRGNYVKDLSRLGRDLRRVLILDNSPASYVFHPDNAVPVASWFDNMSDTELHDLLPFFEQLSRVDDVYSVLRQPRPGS
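Test system: SCP-1 phosphatase catalytic domain, residues 76-261; measured by: colorimetric phosphate reagent with accelerator and stabiliser, absorbance at 630 nm; timing: enzyme reaction 45 min at room temperature, colour 5 min, stabilisation 30 min; also added: Phosphorylated 17-residue peptide substrate; compound dosing: one concentration, 20 µM, with 1.0% DMSO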
DNMT1 block: blocks human DNA methyltransferase DNMT1. P26358. DNMT1 molecular beacon, Hinp1I cleavage, fluorescence. inhibition (reported as % activation of signal), % at 10 µM. actives 0.83% (n = 360,000); in the data active = inhibition above about 50%
STEP block: blocks human striatal-enriched tyrosine phosphatase; P54829; recombinant STEP, OMFP fluorogenic substrate, fluorescence; inhibition, % at 20 µM; actives 0.25% (n = 360,000);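 active = inhibition at 20 µM, scaled per plate between control wells, above about 37%, limit read from the data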;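 note: 0% = DMSO with enzyme and substrate and 100% = substrate only without enzyme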
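Assay system: isolated STEP enzyme / Timing: 20 min at room temperature, dark / Doses: 20 µM, 1% DMSO / Technique: fluorescence intensity, excitation 480 nm, emission 540 nm / Reagent: fluorogenic phosphatase substrate OMFP at 25 µM final / Measure: percent inhibition scaled to no-enzyme and uninhibited-enzyme controls, plate-pattern corrected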
LMPTP block: blocks human LMPTP phosphatase. P24666. recombinant LMPTP-A, OMFP fluorogenic substrate, fluorescence intensity. inhibition, % at 20 µM. actives 0.22% (n = 360,000). AID 651560;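 active = compounds that cut the enzyme signal by at least half of the control window in the single-dose screen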;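 note: plate controls were DMSO wells with enzyme plus substrate for no effect and substrate without enzyme for full effect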
Target sequence (P24666 whole entry, looked up): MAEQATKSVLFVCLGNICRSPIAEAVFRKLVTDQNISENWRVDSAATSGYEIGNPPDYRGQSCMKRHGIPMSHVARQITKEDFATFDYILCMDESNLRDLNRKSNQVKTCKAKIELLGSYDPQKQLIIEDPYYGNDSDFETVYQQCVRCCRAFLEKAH
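Buffer or medium: Bis-Tris pH 6.0, DTT, detergent; Assay system: LMPTP-A enzyme; Quantity: 0.625 nM enzyme; Detection: endpoint fluorescence intensity; Times: 50 min dark incubation at room temperature; Controls: substrate-only low control, DMSO enzyme-plus-substrate high control; Doses: single 20 µM dose; Read-out: percent inhibition versus substrate-only and uninhibited controls; Reagent: 400 µM OMFP.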
CSN deneddyl inh: CSN deneddylation inhibition; Purified CSN, SCF-Nedd8-OG deneddylation, fluorescence polarization; inhibition, % at 12.5 µM; actives 0.38% (n = 360,000); AID 651999;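 active = pattern-corrected inhibition above about 35%, with an unprinted fluorescence ratio check between 0.5 and 1.5, limit read from the data, passing the limit was not always enough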;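 note: 0% = enzyme with substrate and 100% = substrate without enzyme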
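Test system: purified human Csn5 enzyme expressed in HEK293T cells. Amount: 0.24 nM enzyme. Reagent: SCFSkp2-Nedd8OG substrate at 10 nM final. Schedule: 90 min incubation of compound, enzyme and substrate at room temperature. Detection: fluorescence polarization. Read-out: % inhibition of substrate cleavage by Csn5.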
Beacon interf DR: counter-screen for DNMT1 inhibitors: spectral interference, dose response. 200 tested, under 10 active. shares compounds with DNMT1 block. AID 602382. molecular beacon fluorescence. IC50, µM; call rule not given here
DNMT1 confirm: DNMT1 inhibition confirmation, single concentration. shares compounds with DNMT1 block. DNMT1 molecular beacon HinP1I cleavage, fluorescence. inhibition, % at 10 µM. actives 8% (n = 2,300). AID 602385;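 active = average inhibition of at least 30% in the single-concentration confirmation test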
Beacon interf: beacon fluorescence artifact counter-screen | shares compounds with DNMT1 block | activation (fluorescence interference), % at 10 µM | actives 1% (n = 2,300) | DNMT1 molecular beacon spectral interference counterscreen, fluorescence 485/520;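 active = activation of at least 30% at 10 µM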;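 note: DNMT1 catalytic domain with a HinP1I cleavage step and a FAM/dabcyl DNA beacon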
* marks the source's active call; other numbers are inactive results.

`C(=C\c1nc(N2CCCC2)c2ccccc2n1)/c1ccccc1` gave SUMO1 PPI mod -2, Scp1 inh 18, DNMT1 block 61*, STEP block 2, LMPTP block 85*, CSN deneddyl inh -1, DNMT1 confirm 3 and Beacon interf 3.
CSCc1ccc(C(=O)OCC(=O)NC2CCCC2)o1 was read as SUMO1 PPI mod 1, DNMT1 block 2, STEP block 0, LMPTP block -1 and CSN deneddyl inh 0.
`O=C1NC(=S)S/C1=C\c1coc2ccc(O)cc2c1=O` gave SUMO1 PPI mod 6, Scp1 inh 4, DNMT1 block 81*, STEP block 68*, LMPTP block 3, CSN deneddyl inh 12, DNMT1 confirm 0 and Beacon interf 1.
Screening CC(C=NNC(=O)C(=O)NN=CC(C)=Cc1ccccc1)=Cc1ccccc1 returned SUMO1 PPI mod -4, Scp1 inh -10, DNMT1 block 63*, STEP block 0, LMPTP block -1, CSN deneddyl inh 1, DNMT1 confirm 2 and Beacon interf 4.
Screening COc1ccccc1CCNC(=O)c1cc(-c2ccncc2)nc2ccc(Br)cc12 returned SUMO1 PPI mod -10, Scp1 inh 12, DNMT1 block 50*, STEP block 9, LMPTP block 14, CSN deneddyl inh 19, DNMT1 confirm 1 and Beacon interf -1.
Screening Cc1ccc(N2CCCC2=O)cc1S(=O)(=O)N1CCOCC1 returned SUMO1 PPI mod -4, Scp1 inh -5, DNMT1 block 3, STEP block -2, LMPTP block 0 and CSN deneddyl inh -3.
Screening O=C1CSC(=S)N1N=Cc1c(F)cccc1Cl returned SUMO1 PPI mod 2, DNMT1 block -14, STEP block 3, LMPTP block 1 and CSN deneddyl inh 5.
For Cc1ccccc1-c1ccc(=O)n(CC(=O)Nc2ccc(-n3cnnn3)cc2)n1 the results were SUMO1 PPI mod -2, Scp1 inh 6, DNMT1 block 90*, STEP block 1, LMPTP block 0, CSN deneddyl inh -2, DNMT1 confirm 1 and Beacon interf 2.
For O=C1Cc2cc(S(=O)(=O)Nc3ccccc3Cl)cc3c2N1CCC3 the results were SUMO1 PPI mod 2, Scp1 inh -11, DNMT1 block 1, STEP block -2, LMPTP block 1 and CSN deneddyl inh -1.
For COc1ccc(/C=C/C(=O)Oc2ccc(/C=N\NC(=O)c3ccc(F)cc3)cc2)cc1 the results were SUMO1 PPI mod -5, Scp1 inh -7, DNMT1 block 5, STEP block -2, LMPTP block 0 and CSN deneddyl inh 2.
For O=C1c2cc(CO)cc(O)c2C(=O)c2c(O[C@@H]3OC(CO)[C@@H](O)[C@@H](O)[C@@H]3O)cccc21 (stereo partly drawn) the results were SUMO1 PPI mod -33, Scp1 inh 10, DNMT1 block 3, STEP block 1, LMPTP block 3 and CSN deneddyl inh -2.
For CCCCNC(=O)C1CCC(CNS(=O)(=O)c2cccc3nsnc23)CC1 (stereo not drawn) the results were SUMO1 PPI mod -38, Scp1 inh -5, DNMT1 block 0, STEP block 2, LMPTP block 0 and CSN deneddyl inh -1.
Screening COc1ccc(/C=C/C2=Nc3ccccc3NC(C)(C)C2)cc1OC returned SUMO1 PPI mod -10, Scp1 inh -13, DNMT1 block -3, STEP block 0, LMPTP block 1 and CSN deneddyl inh 3.
N#CC(C#N)c1ccnc2ccccc12 was read as SUMO1 PPI mod -27, DNMT1 block 1, STEP block 3, LMPTP block 2 and CSN deneddyl inh 2.
For COc1ccc(C(C)NC(=O)C2CCCC2)cc1OC (stereo not drawn) the results were SUMO1 PPI mod -1, Scp1 inh 6, DNMT1 block 0, STEP block 0, LMPTP block -3 and CSN deneddyl inh -2.
N#CCCN(/N=C/c1cccnc1)C1=NS(=O)(=O)c2ccccc21 was read as SUMO1 PPI mod 9, Scp1 inh 3, DNMT1 block -3, STEP block -1, LMPTP block -1 and CSN deneddyl inh -4.
CCn1c2ccccc2c2cc(NC(=O)c3coc(=O)c(Br)c3)ccc21 was read as SUMO1 PPI mod -2, DNMT1 block 51*, STEP block -7, LMPTP block 4, CSN deneddyl inh -14, DNMT1 confirm 16 and Beacon interf 8.
`Cc1noc(C)c1CCC(=O)N1CCCC(N2CCN(c3ccc(F)cc3)CC2)C1` (stereo not drawn) gave SUMO1 PPI mod 1, Scp1 inh 1, DNMT1 block 86*, STEP block 1, LMPTP block -1, CSN deneddyl inh -2, DNMT1 confirm 3 and Beacon interf 6.
For O=C(N/N=C/c1cc(Cl)cc([N+](=O)[O-])c1O)NC12CC3CC(CC(C3)C1)C2 the results were SUMO1 PPI mod -1, Scp1 inh 23, DNMT1 block 72*, STEP block 8, LMPTP block 78*, CSN deneddyl inh 0, DNMT1 confirm 7 and Beacon interf -5.
Cc1cccc(NC(=O)NCc2ccc3c(c2)cc(C)n3C)c1 was read as SUMO1 PPI mod -45, Scp1 inh -6, DNMT1 block 57*, STEP block -2, LMPTP block 5, CSN deneddyl inh 7, DNMT1 confirm 0 and Beacon interf 1.
For O=C(CSc1nnnn1-c1ccccc1)Nc1nsc(-c2ccc(Cl)cc2)n1 the results were SUMO1 PPI mod 6, Scp1 inh 0, DNMT1 block 71*, STEP block 2, LMPTP block 9, CSN deneddyl inh 10, DNMT1 confirm 0 and Beacon interf -4.
